Key:
MDA-MB-231 [1] = experiment: Cytotoxicity against human MDA-MB-231 cells assessed as cell viability after 5 days by cell viability analyzer; format: functional, cell-based; conditions: MDA-MB-231, 120 h
Summary of the method: (§1)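 Cells were grown in DMEM with 10% FBS, 4 mM glutamine, 1 mM sodium pyruvate, penicillin/streptomycin and amphotericin at 37 °C under 5% CO2, then seeded at 20,000 per well. They were exposed to five doses from 0.01 to 10 μM for 5 days, with DMSO vehicle as control. Viable cells were counted, and % viability was calculated as treated/vehicle. IC50 was taken from dose-response curves over three independent experiments.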

HeLa [2] = experiment: Cytotoxicity against human HeLa cells assessed as cell viability after 5 days by cell viability analyzer; format: functional, cell-based; conditions: 120 h; summary of the method: as §1
MCF10 = experiment: Cytotoxicity against human MCF10 cells at 1 to 10 uM; format: cell-based; conditions: mcf10, 10 µM
MDA-MB-231 [3] = experiment: Ratio of chlorambucil IC50 to compound IC50 for human MDA-MB-231 cells assessed as cell viability after 5 days by cell viability analyzer; format: functional
Summary of the method: (§2)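 Cells grown in DMEM with 10% FBS, 4 mM glutamine, 1 mM sodium pyruvate, penicillin/streptomycin and amphotericin at 37 °C under 5% CO2. They were seeded at 20,000 per well and exposed to test agents or chlorambucil at 5 doses (0.01–10 μM) for 5 days, with DMSO as vehicle. Viable cells were counted by analyzer and expressed as % of vehicle. IC50s for both agents came from dose-response curves over three independent experiments.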

MCF7 = experiment: Ratio of chlorambucil IC50 to compound IC50 for human MCF7 cells assessed as cell viability after 5 days by cell viability analyzer; format: functional; summary of the method: as §2
HeLa [4] = experiment: Ratio of chlorambucil IC50 to compound IC50 for human HeLa cells assessed as cell viability after 5 days by cell viability analyzer; format: functional; summary of the method: as §2

Compound	IC50 (MDA-MB-231 [1])	IC50 (HeLa [2])	Activity (MCF10)	Ratio IC50 (MDA-MB-231 [3])	Ratio IC50 (MCF7)	Ratio IC50 (HeLa [4])
CC(c1cc(O)c2c(c1O)C(=O)c1ccccc1C2=O)N(CCCl)CCCl (stereo not given)	1000 nM	154 nM	–	–	–	–
O=C1c2ccccc2C(=O)c2c(O)c(CN(CCCl)CCCl)cc(O)c21	211 nM	139 nM	–	–	–	–
CCC(c1cc(O)c2c(c1O)C(=O)c1ccccc1C2=O)N(CCCl)CCCl (stereo not given)	84.5 nM	105 nM	–	–	–	–
CCCC(c1cc(O)c2c(c1O)C(=O)c1ccccc1C2=O)N(CCCl)CCCl (stereo not given)	61.9 nM	152 nM	–	–	–	–
CC(C)C(c1cc(O)c2c(c1O)C(=O)c1ccccc1C2=O)N(CCCl)CCCl (stereo not given)	77.6 nM	217 nM	Toxic	–	–	–
CC(C)CC(c1cc(O)c2c(c1O)C(=O)c1ccccc1C2=O)N(CCCl)CCCl (stereo not given)	14.6 nM	392 nM	–	–	–	–
O=C1c2ccccc2C(=O)c2c(O)c(C(Cc3ccccc3)N(CCCl)CCCl)cc(O)c21 (stereo not given)	51.1 nM	665 nM	–	–	–	–
O=C1c2ccccc2C(=O)c2c(O)c(C(c3ccccc3)N(CCCl)CCCl)cc(O)c21 (stereo not given)	137 nM	339 nM	Toxic	–	–	–
O=C1c2ccccc2C(=O)c2c(O)c(C(c3ccccc3F)N(CCCl)CCCl)cc(O)c21 (stereo not given)	0.59 nM	615 nM	Toxic	900	–	–
O=C1c2ccccc2C(=O)c2c(O)c(C(c3cccc(F)c3)N(CCCl)CCCl)cc(O)c21 (stereo not given)	59.6 nM	166 nM	Toxic	–	–	–
O=C1c2ccccc2C(=O)c2c(O)c(C(c3ccc(F)cc3)N(CCCl)CCCl)cc(O)c21 (stereo not given)	80.7 nM	249 nM	Toxic	–	100	–
O=C1c2ccccc2C(=O)c2c(O)c(C(c3ccc(Cl)cc3)N(CCCl)CCCl)cc(O)c21 (stereo not given)	48 nM	185 nM	–	–	–	–
O=C1c2ccccc2C(=O)c2c(O)c(C(c3ccc(Br)cc3)N(CCCl)CCCl)cc(O)c21 (stereo not given)	299 nM	262 nM	–	–	–	–
COc1ccccc1C(c1cc(O)c2c(c1O)C(=O)c1ccccc1C2=O)N(CCCl)CCCl (stereo not given)	2.13 nM	210 nM	Toxic	–	–	–
COc1cccc(C(c2cc(O)c3c(c2O)C(=O)c2ccccc2C3=O)N(CCCl)CCCl)c1 (stereo not given)	91.2 nM	210 nM	Toxic	–	–	–
COc1ccc(C(c2cc(O)c3c(c2O)C(=O)c2ccccc2C3=O)N(CCCl)CCCl)cc1 (stereo not given)	12.9 nM	457 nM	Toxic	–	–	–
Cc1ccc(C(c2cc(O)c3c(c2O)C(=O)c2ccccc2C3=O)N(CCCl)CCCl)cc1 (stereo not given)	22.5 nM	93.8 nM	–	–	–	10
Cc1ccc(C(c2cc(O)c3c(c2O)C(=O)c2ccccc2C3=O)N(CCCl)CCCl)cc1C (stereo not given)	389 nM	234 nM	Toxic	–	–	–
O=C1c2cccc(O)c2C(=O)c2c1ccc(C(c1ccccc1)N(CCCl)CCCl)c2O (stereo not given)	316 nM	308 nM	–	–	–	–
COc1cc(C(c2ccccc2)N(CCCl)CCCl)c(O)c2c1C(=O)c1ccccc1C2=O (stereo not given)	278 nM	480 nM	Toxic	–	–	–
O=C(O)CCCc1ccc(N(CCCl)CCCl)cc1 [CHLORAMBUCIL]	520 nM	943 nM	–	–	–	–

Reference: ChEMBL document CHEMBL3616423, “Design and synthesis of novel hydroxyanthraquinone nitrogen mustard derivatives as potential anticancer agents via a bioisostere approach” (Eur J Med Chem, 2015)
